Test results from ChEMBL document CHEMBL3286131, “Design, synthesis and systematic evaluation of cytotoxic 3-heteroarylisoquinolinamines as topoisomerases inhibitors” (Eur J Med Chem, 2014).
“And” between values parts separate entries of the source, which are not always exact repeats. Identical values can stand only once.

Assays:
[1] = biological target: T1, DNA topoisomerase 1 (Homo sapiens) (UniProt P11387); assay: Inhibition of recombinant human DNA topoisomerase-1-mediated relaxation of supercoiled DNA pBR322 at 20 uM after 7 hrs using ethidium bromide staining by agarose gel electrophoresis analysis
T1 sequence (whole entry): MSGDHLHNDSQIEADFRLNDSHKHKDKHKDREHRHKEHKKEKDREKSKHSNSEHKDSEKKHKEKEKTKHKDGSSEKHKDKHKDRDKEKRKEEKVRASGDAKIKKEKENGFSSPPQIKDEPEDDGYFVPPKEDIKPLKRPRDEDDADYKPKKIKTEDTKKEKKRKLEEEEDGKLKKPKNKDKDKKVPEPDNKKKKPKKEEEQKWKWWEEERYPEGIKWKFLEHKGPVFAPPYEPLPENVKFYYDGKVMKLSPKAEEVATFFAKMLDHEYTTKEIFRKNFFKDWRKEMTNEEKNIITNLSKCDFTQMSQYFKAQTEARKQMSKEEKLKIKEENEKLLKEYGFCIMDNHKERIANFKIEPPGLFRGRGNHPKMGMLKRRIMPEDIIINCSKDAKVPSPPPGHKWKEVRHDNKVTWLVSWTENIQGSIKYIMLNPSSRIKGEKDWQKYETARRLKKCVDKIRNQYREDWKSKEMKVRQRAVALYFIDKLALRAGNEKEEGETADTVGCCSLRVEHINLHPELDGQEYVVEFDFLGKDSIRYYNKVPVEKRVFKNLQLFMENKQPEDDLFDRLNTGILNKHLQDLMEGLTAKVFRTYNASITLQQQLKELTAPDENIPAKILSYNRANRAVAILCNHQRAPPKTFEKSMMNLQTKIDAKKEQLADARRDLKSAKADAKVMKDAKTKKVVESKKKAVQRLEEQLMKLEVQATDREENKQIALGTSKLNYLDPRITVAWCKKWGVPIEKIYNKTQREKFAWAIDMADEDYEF
Procedure, shortened: (§1)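 pBR322 (100 ng) incubated with recombinant human topo I (0.4 units) ± compound for 30 min at 37 °C. Buffer: 10 mM Tris-HCl pH 7.9, 150 mM NaCl, 0.1% BSA, 1 mM spermidine, 5% glycerol. Quenched with sarcosyl stop solution. 1% agarose gel run at 15 V for 7 h in TAE, ethidium bromide stain, supercoiled DNA quantified under UV.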

[2] = biological target: T1, DNA topoisomerase 1 (Homo sapiens); assay: Inhibition of recombinant human DNA topoisomerase-1-mediated relaxation of supercoiled DNA pBR322 at 100 uM after 7 hrs using ethidium bromide staining by agarose gel electrophoresis analysis; procedure, shortened: as §1
[3] = biological target: DNA topoisomerase 2-alpha (Homo sapiens) (UniProt P11388); assay: Inhibition of human DNA topoisomerase-2a-mediated relaxation of supercoiled DNA pBR322 at 100 uM after 4 hrs using ethidium bromide staining by agarose gel electrophoresis analysis
Procedure, shortened: (§2)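 Supercoiled pBR322 (200 ng) incubated with human topo IIα (1 unit) ± compound for 30 min at 30 °C. Buffer: 10 mM Tris-HCl pH 7.9, 50 mM NaCl, 50 mM KCl, 5 mM MgCl2, 1 mM EDTA, 1 mM ATP, BSA. Stopped with EDTA. 1% agarose gel run at 25 V for 4 h in TAE, ethidium bromide stain, supercoiled DNA quantified by UV imaging.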

[4] = biological target: DNA topoisomerase 2-alpha (Homo sapiens) (UniProt P11388); assay: Inhibition of human DNA topoisomerase-2a-mediated relaxation of supercoiled DNA pBR322 at 20 uM after 4 hrs using ethidium bromide staining by agarose gel electrophoresis analysis; procedure, shortened: as §2
[5] = Cytotoxicity against human MCF10A cells after 2 days; type: cell-based, MCF-10A
Procedure, shortened: (§3)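 Cells seeded at 2-4 × 10^4 per well in medium with 10% FBS and incubated overnight at 37 °C, 5% CO2. Graded compound concentrations added on day 2. CCK-8 reagent added on day 4 for a further 4 h, absorbance read at 450 nm. IC50 from a four-parameter logistic fit; mean ± S.D. of three experiments run in triplicate.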

HeLa [6] = assay: Cell cycle arrest in human HeLa cells assessed as accumulation at G2/M phase phase at 25 uM after 24 hrs using […] by flow cytometry analysis relative to control; type: functional
Procedure, shortened: (§4)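 HeLa cells exposed to graded compound concentrations for 24 h, harvested by centrifugation, PBS-washed twice, fixed overnight on ice in 70% ethanol. Stained with 10 μg/mL propidium iodide plus 0.5 mg/mL RNase and 0.1% Triton X-100 in PBS, 30 min at 37 °C in the dark. Flow cytometry gates: sub-G0/G1, G0/G1, S, G2/M.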

HeLa [7] = assay: Cell cycle arrest in human HeLa cells assessed as accumulation at G0/G1 phase phase at 10 uM after 24 hrs using ethidium bromide staining by flow cytometry analysis relative to control; type: functional; settings: in the assay text read “propidium iodide staining” for “ethidium bromide staining”; procedure, shortened: as §4
HeLa [8] = assay: Cell cycle arrest in human HeLa cells assessed as accumulation at sub-G0/G1 phase at 25 uM after 24 hrs using […] by flow cytometry analysis relative to control; type: functional; procedure, shortened: as §4
HeLa [9] = assay: Cell cycle arrest in human HeLa cells assessed as accumulation at G0/G1 phase phase at 50 uM after 24 hrs using […] by flow cytometry analysis relative to control; type: functional; procedure, shortened: as §4
T47D = assay: Cytotoxicity against human T47D cells after 2 days; type: functional, cell-based; settings: t47d; procedure, shortened: as §3
HeLa [10] = assay: Cell cycle arrest in human HeLa cells assessed as accumulation at G0/G1 phase phase at 25 uM after 24 hrs using […] by flow cytometry analysis relative to control; type: functional; procedure, shortened: as §4
HeLa [11] = assay: Cell cycle arrest in human HeLa cells assessed as accumulation at S phase phase at 5 uM after 24 hrs using ethidium bromide staining by flow cytometry analysis relative to control; type: functional; settings: in the assay text read “propidium iodide staining” for “ethidium bromide staining”; procedure, shortened: as §4
HeLa [12] = assay: Cell cycle arrest in human HeLa cells assessed as accumulation at sub-G0/G1 phase at 10 uM after 24 hrs using ethidium bromide staining by flow cytometry analysis relative to control; type: functional; settings: in the assay text read “propidium iodide staining” for “ethidium bromide staining”; procedure, shortened: as §4
HeLa [13] = assay: Cell cycle arrest in human HeLa cells assessed as accumulation at G2/M phase phase at 50 uM after 24 hrs using […] by flow cytometry analysis relative to control; type: functional; procedure, shortened: as §4
HeLa [14] = assay: Cell cycle arrest in human HeLa cells assessed as accumulation at G2/M phase phase at 5 uM after 24 hrs using ethidium bromide staining by flow cytometry analysis relative to control; type: functional; settings: in the assay text read “propidium iodide staining” for “ethidium bromide staining”; procedure, shortened: as §4
DU-145 = assay: Cytotoxicity against human DU145 cells after 2 days; type: functional, cell-based; procedure, shortened: as §3
HeLa [15] = assay: Cell cycle arrest in human HeLa cells assessed as accumulation at G2/M phase phase at 10 uM after 24 hrs using ethidium bromide staining by flow cytometry analysis relative to control; type: functional; settings: in the assay text read “propidium iodide staining” for “ethidium bromide staining”; procedure, shortened: as §4
HeLa [16] = assay: Cell cycle arrest in human HeLa cells assessed as accumulation at S phase phase at 50 uM after 24 hrs using […] by flow cytometry analysis relative to control; type: functional; procedure, shortened: as §4
HeLa [17] = assay: Cell cycle arrest in human HeLa cells assessed as accumulation at sub-G0/G1 phase at 50 uM after 24 hrs using […] by flow cytometry analysis relative to control; type: functional; procedure, shortened: as §4
HeLa [18] = assay: Cell cycle arrest in human HeLa cells assessed as accumulation at S phase phase at 25 uM after 24 hrs using […] by flow cytometry analysis relative to control; type: functional; procedure, shortened: as §4
HeLa [19] = assay: Cell cycle arrest in human HeLa cells assessed as accumulation at S phase phase at 10 uM after 24 hrs using ethidium bromide staining by flow cytometry analysis relative to control; type: functional; settings: in the assay text read “propidium iodide staining” for “ethidium bromide staining”; procedure, shortened: as §4
[20] = Cytotoxicity against human HCT15 cells after 2 days; type: functional, cell-based, HCT-15; procedure, shortened: as §3
HeLa [21] = assay: Cell cycle arrest in human HeLa cells assessed as accumulation at G0/G1 phase phase at 5 uM after 24 hrs using ethidium bromide staining by flow cytometry analysis relative to control; type: functional; settings: in the assay text read “propidium iodide staining” for “ethidium bromide staining”; procedure, shortened: as §4

DNA topoisomerase 2-alpha (Homo sapiens), sequence (P11388 whole entry): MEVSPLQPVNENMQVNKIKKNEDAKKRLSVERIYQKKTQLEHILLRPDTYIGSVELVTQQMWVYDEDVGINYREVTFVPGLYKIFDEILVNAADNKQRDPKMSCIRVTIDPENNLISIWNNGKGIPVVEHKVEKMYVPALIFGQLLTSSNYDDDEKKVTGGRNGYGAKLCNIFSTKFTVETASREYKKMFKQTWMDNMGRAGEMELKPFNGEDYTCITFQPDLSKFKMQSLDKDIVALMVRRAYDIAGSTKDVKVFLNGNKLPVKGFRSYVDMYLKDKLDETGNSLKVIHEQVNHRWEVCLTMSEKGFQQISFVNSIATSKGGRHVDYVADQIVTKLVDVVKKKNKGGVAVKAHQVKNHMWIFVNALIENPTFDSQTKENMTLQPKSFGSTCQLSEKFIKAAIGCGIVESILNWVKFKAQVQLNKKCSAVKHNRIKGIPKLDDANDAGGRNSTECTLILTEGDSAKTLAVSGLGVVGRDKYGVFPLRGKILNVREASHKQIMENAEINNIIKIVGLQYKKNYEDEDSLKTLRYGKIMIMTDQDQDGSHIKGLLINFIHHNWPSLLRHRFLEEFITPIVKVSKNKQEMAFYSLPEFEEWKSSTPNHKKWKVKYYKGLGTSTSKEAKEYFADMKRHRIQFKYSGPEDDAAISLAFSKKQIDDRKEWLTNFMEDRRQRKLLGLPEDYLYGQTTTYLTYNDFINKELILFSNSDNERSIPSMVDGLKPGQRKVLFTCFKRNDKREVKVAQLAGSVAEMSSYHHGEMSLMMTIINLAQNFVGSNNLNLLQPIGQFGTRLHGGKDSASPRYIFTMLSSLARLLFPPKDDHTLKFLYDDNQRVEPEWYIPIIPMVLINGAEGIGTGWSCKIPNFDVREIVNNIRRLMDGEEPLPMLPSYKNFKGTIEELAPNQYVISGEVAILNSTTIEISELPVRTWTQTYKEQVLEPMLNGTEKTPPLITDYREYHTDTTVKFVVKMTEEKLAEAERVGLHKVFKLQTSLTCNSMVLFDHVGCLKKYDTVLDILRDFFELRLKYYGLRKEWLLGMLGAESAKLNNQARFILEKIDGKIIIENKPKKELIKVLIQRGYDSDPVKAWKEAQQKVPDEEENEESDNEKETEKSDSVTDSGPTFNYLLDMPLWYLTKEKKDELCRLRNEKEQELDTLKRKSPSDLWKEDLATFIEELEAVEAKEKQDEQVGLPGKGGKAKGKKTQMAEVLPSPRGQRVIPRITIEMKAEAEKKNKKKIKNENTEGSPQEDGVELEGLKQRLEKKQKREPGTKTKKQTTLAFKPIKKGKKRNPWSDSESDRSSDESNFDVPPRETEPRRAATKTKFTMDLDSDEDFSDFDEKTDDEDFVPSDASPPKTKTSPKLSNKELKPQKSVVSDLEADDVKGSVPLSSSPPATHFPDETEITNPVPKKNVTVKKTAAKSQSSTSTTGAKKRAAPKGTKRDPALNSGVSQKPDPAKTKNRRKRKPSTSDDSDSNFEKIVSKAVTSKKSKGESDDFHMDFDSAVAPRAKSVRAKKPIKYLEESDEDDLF

SMILES	inhibition [2]	Activity (HeLa [6])	Activity (HeLa [7])	Activity (HeLa [8])	Activity (HeLa [9])	IC50 (T47D)	Activity (HeLa [10])	Activity (HeLa [11])	Activity (HeLa [12])	Activity (HeLa [13])	Activity (HeLa [14])	Activity (HeLa [15])	Activity (HeLa [16])	Activity (HeLa [17])	Activity (HeLa [18])	Activity (HeLa [19])	Activity (HeLa [21])	other results
c1csc(-c2cc3ccccc3c(N3CCOCC3)n2)c1	0%	–	–	–	–	–	–	–	–	–	–	–	–	–	–	–	–	inhibition [4]: 0%
Cl.c1csc(-c2cc3ccccc3c(N3CCNCC3)n2)c1	–	1.23%	67.99%	85.1%	0.18%	4.51 µM	7.25%	12.7%	3.57%	0.02%	16.24%	15.05%	0.04%	99.58%	1.85%	7.13%	60.31%	IC50 ([5]; mcf-10a): 18.1 µM; IC50 (DU-145; du-145): 8.25 µM; IC50 ([20]; hct-15): 5.45 µM
CCN1CCN(c2nc(-c3cccs3)cc3ccccc23)CC1	–	19.68%	66.35%	3.77%	71.23%	17.4 µM	55.62%	10.47%	2.08%	11.7%	14.89%	17.28%	7.96%	3.97%	13.4%	9.46%	65.03%	IC50 ([5]; mcf-10a): 49 µM; IC50 (DU-145; du-145): > 50 µM; IC50 ([20]; Homo sapiens, HCT-15, 48 h): 7.42 µM
Cc1ccc2c(N3CCNCC3)nc(-c3cccs3)cc2c1	–	0.22%	3.24%	96%	1.4%	8.74 µM	1.89%	11.25%	92.31%	0.04%	11.58%	0.23%	0.35%	97.06%	0.5%	0.64%	62.69%	IC50 ([5]; Homo sapiens, MCF-10A, 48 h): 7.25 µM; IC50 (DU-145; Homo sapiens, DU-145, 48 h): 8.31 µM; IC50 ([20]; hct-15): 1.31 µM

Further lines, with some results ahead:

inhibition [2]	SMILES	Activity (HeLa [6])	Activity (HeLa [7])	Activity (HeLa [8])	Activity (HeLa [9])	IC50 (T47D)	Activity (HeLa [10])	Activity (HeLa [11])	Activity (HeLa [12])	Activity (HeLa [13])	Activity (HeLa [14])	Activity (HeLa [15])	Activity (HeLa [16])	Activity (HeLa [17])	Activity (HeLa [18])	Activity (HeLa [19])	Activity (HeLa [21])	other results
71.9% and 77.9%	Cc1ccc2cc(-c3cccs3)nc(N3CCOCC3)c2c1	–	–	–	–	–	–	–	–	–	–	–	–	–	–	–	–	inhibition [1]: 1.1% and 3.7%; inhibition [3]: 0% and 5.1%
0%	Cc1ccc2c(N3CCOCC3)nc(-c3cccs3)cc2c1	–	–	–	–	–	–	–	–	–	–	–	–	–	–	–	–	inhibition [4]: 1.7%
77.5% and 89.6%	Cc1ccc2cc(-c3cccs3)nc(N3CCCCC3)c2c1	–	–	–	–	–	–	–	–	–	–	–	–	–	–	–	–	inhibition [1]: 0%; inhibition [3]: 3.6% and 13.7%
